Measurements pooled from the literature.
Each line is one published result; the experiments were not run side by side.
MET M1250T: Hepatocyte growth factor receptor (MET, Homo sapiens, UniProt P08581, M1250T)
MET D1228H: Hepatocyte growth factor receptor (MET, Homo sapiens, UniProt P08581, D1228H)
MET Y1235D: Hepatocyte growth factor receptor (MET, Homo sapiens, UniProt P08581, Y1235D)
MET: Hepatocyte growth factor receptor (MET, Homo sapiens, UniProt P08581)

| SMILES | target | assay | conditions | quantity | value |
| --- | --- | --- | --- | --- | --- |
| C[C@H]1CCN(c2nccc(-c3cnn4ncccc34)n2)C1 | MET M1250T | binding | 1 µM | remaining binding | 50% |
| Cc1cnc(NC2CCOCC2)nc1-n1cnc(C(=O)NC(CN)c2cc(F)cc(Cl)c2)c1 (stereo not shown) | MET D1228H | enzyme activity, inhibitor, radiometric | 1 µM | remaining activity | 98% |
| O=C(O)c1cc(-c2ccc(C3CCNCC3)cc2)c2ccc(-c3ccc(C(F)(F)F)cc3)cc2c1 | MET Y1235D | cell-free assay, competition with immobilised ligand | 1 µM | remaining binding | 100% |
| c1cnn2ncc(-c3ccnc(N4CCC45COC5)n3)c2c1 | MET Y1235D | binding | 1 µM | remaining binding | 80% |
| Cc1c[nH]c2nccc(Oc3c(F)cc(Nc4cc(Cl)nc(N)n4)cc3F)c12 | MET | cell-free assay, competition with immobilised ligand | 0.1 µM | remaining binding | 83% |
| Cc1ccc(C(=O)Nc2ccc(CN3CCN(C)CC3)c(C(F)(F)F)c2)cc1C#Cc1cnc2cccnn12 | MET | cell-free assay | 23.5 nM | remaining signal | 92% |
| N[C@@H]1CCN(c2nccc(-c3cnn4ncccc34)n2)C1 | MET Y1235D | binding | 1 µM | remaining binding | 100% |
| Cc1ccc(C(=O)NCc2ccsc2)cc1C#Cc1cn(C(C)C)c2ncnc(N)c12 | MET | enzyme activity, inhibitor | 1 µM | activity vs control | 86% |
| CN(c1nccc(-c2cnn3ncccc23)n1)C1CC1 | MET Y1235D | binding | 1 µM | remaining binding | 100% |
| O=C1NC(=O)c2cc(Nc3ccc(F)cc3)c(Nc3ccc(F)cc3)cc21 | MET | cell-free assay | 0.5 µM | remaining signal | 96.7% |
| CO[C@@H](C)c1c(Nc2ccc([C@H](N(C)C(=O)C3CCS(=O)(=O)CC3)C(F)(F)F)cc2)cnc2cc(Cl)nn12 | MET Y1235D | cell-free assay, competition with immobilised ligand | 1 µM | remaining binding | 100% |
| CC/C(=N\NC(=O)NCc1cccc(O)c1)c1ccc(O)c(C)c1O | MET D1228H | enzyme activity, inhibitor | 0.1 µM | inhibition | -2.8% |
| CNC(=O)c1cc2c(Oc3ccc(NC(=O)C4(C(=O)Nc5ccc(F)cc5)CC4)cc3)ccnc2cc1OC | Hepatocyte growth factor receptor (MET, Homo sapiens, UniProt P08581, Y1230D) | enzyme activity, inhibitor, radiometric | 1 µM | inhibition | 100% |
| Cc1sc(C(=O)NC2COC2)cc1-n1cc(NC(=O)Nc2c(F)cccc2Cl)cn1 | MET | enzyme activity, inhibitor | 10 µM | remaining activity | 77% |
| O=C(Nc1ccc(Cl)cc1)c1ccccc1NCc1ccncc1 | MET | cell-free assay | 0.5 µM | remaining signal | 92.2% |
| O=S(=O)(NC1CCC(c2cc(F)ccc2F)(S(=O)(=O)c2ccc(Cl)cc2)CC1)C(F)(F)F (stereo not shown) | MET | cell-free assay, competition with immobilised ligand | 1 µM | remaining binding | 100% |

| SMILES | target | assay | conditions | quantity | value |
| --- | --- | --- | --- | --- | --- |
| Nc1ncnc2occ(-c3ccc(NC(=O)Nc4cc(C(F)(F)F)ccc4F)cc3)c12 | MET M1250T | cell-free assay | 20 µM | remaining signal | 4.1% |
| CC(C)(O)[C@H]1CC[C@H](Nc2ccc3ncc(-c4cccc(C(F)(F)F)c4)n3n2)CC1 | MET | enzyme activity, inhibitor | 1 µM | remaining activity | 99.8% |
| O=C(N[C@H]1CCCCC/C=C\C2C[C@@]2(C(=O)O)NC(=O)[C@@H]2C[C@@H](Oc3ccncc3)CN2C1=O)OC1CCCC1 (stereo partly shown) | MET M1250T | cell-free assay, competition with immobilised ligand | 1 µM | remaining binding | 92% |
| Cc1ccc(NC(=O)c2ccc(C)c(C(F)(F)F)c2)cc1C#Cc1nn(C2CCC(O)CC2)c2ncnc(N)c12 (stereo not shown) | Hepatocyte growth factor receptor (MET, Homo sapiens, UniProt P08581, Y1230C) | cell-free assay | 10 µM | remaining signal | 139% |
| CN(C)c1ncc(F)c(-c2cnn3ncccc23)n1 | MET Y1235D | binding | 1 µM | remaining binding | 100% |
| CCN(CC)CCNC(=O)c1c(C)[nH]c(/C=C2\C(=O)Nc3ccc(F)cc32)c1C | MET | cell-free assay | 0.5 µM | remaining signal | 91% |
| NS(=O)(=O)c1cc(NC(=O)Cc2ccccc2)ccc1Oc1cccc(Cl)c1 | MET | cell-free assay, competition with immobilised ligand | 1 µM | remaining binding | 91% |
| COc1cc(Nc2c(C#N)cnc3cc(OCCCN4CCN(C)CC4)c(OC)cc23)c(Cl)cc1Cl | MET | cell-free assay | 0.5 µM | remaining signal | 84.5% |
| Cc1nccc(COC(=O)N2C[C@@H]3[C@@H](CNC(=O)c4ccc5[nH]nnc5c4)[C@@H]3C2)n1 | MET Y1235D | cell-free assay, competition with immobilised ligand | 1 µM | remaining binding | 92% |
| O=C(Nc1cnn(-c2csc(C(=O)NC3COC3)c2)c1)Nc1c(F)cccc1Cl | MET | enzyme activity, inhibitor | 5 µM | remaining activity | 86.1% |
| CC(C)(C)c1nc2c(s1)c1nc(N)ncc1c1ccc(NS(=O)(=O)c3c(F)cccc3F)c(F)c12 | MET | enzyme activity, inhibitor, radiometric | 1 µM | remaining activity | 90% |
| CC1CCCN1c1nccc(-c2cnn3ncccc23)n1 (stereo not shown) | MET M1250T | binding | 1 µM | remaining binding | 100% |
| Cc1cc(NC(=O)c2cccc3cc(-c4cccc5[nH]nc(N)c45)ccc23)ccc1F | MET | enzyme activity, inhibitor | 0.1 µM | activity vs control | 104% |
| CC(C)CC(=O)N1CCc2nc(-c3ccc(Br)cc3)nc(N(C)Cc3ccccc3)c2C1 | MET | cell-free assay, competition with immobilised ligand | 0.1 µM | remaining binding | 99% |
| CN(CCCC(F)(F)F)c1nccc(-c2cnn3ncccc23)n1 | MET Y1235D | binding | 1 µM | remaining binding | 100% |
